Test results published in ChEMBL document CHEMBL1129428 (J Med Chem, 1996).

Legend:
Rattus norvegicus [1] = experiment: Compound was tested for anticonvulsant activity after Oral Administration into Rats by using MES screen test after 0.5h,dose 30 mg/kg; number of rats out of four which were protected; format: functional
In short: (§1)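 Rats received the compound orally. […] Rats were tested in the MES screen at 0.25, 0.5, 1, 2 and 4 h. Each value is the number of rats protected out of 4. The test followed NINDS procedures.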

Rattus norvegicus [2] = experiment: Compound was tested for anticonvulsant activity after Oral Administration into Rats by using MES screen test after 2h,dose 30 mg/kg; number of rats out of four which were protected; format: functional; in short: as §1
Mus musculus [3] = experiment: Anticonvulsant activity after intraperitoneal injection into mice by using MES screen test after 0.5 hr; format: functional
[4] = Protection index = TD50/ED50 (MES); settings: mouse, in vivo; read-out: PI
Mus musculus [5] = experiment: Anticonvulsant activity after intraperitoneal injection into mice measured in a maximal electroshock scree (MES) screen; format: functional
Mus musculus [6] = experiment: Anticonvulsant activity after intraperitoneal injection into mice by using MES screen test after 0.25 hr; format: functional
Rattus norvegicus [7] = experiment: Compound was tested for anticonvulsant activity after Oral Administration into rat by using MES screen test after 4 hr; format: functional
In short: (§2)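 Rats dosed orally, typically at 50 mg/kg first, then mostly 12.5 mg/kg (some compounds at 30 mg/kg), and tested by maximal electroshock. Four rats per compound, scored at 0.25, 0.5, 1, 2 and 4 h as the number of rats protected out of 4.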

[8] = Compound was tested for toxicity after intraperitoneal injection into mice by using neurotoxicity screen test after 1 hr; format: organism-based; settings: mouse, in vivo, ip
In short: (§3)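 Quantitative intraperitoneal mouse testing in the MES, scPTZ or rotorod neurotoxicity screens at the peak time given for each compound (0.25–2 h). ED50 or TD50 reported in mg/kg with 95% CI and slope (SE).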

Rattus norvegicus [9] = experiment: Compound was tested for anticonvulsant activity after Oral Administration into Rats by using MES screen test after 1h,dose 30 mg/kg; number of rats out of four which were protected; format: functional; in short: as §1
[10] = Protection index = TD50/ED50; format: ADME; settings: read-out: PI
Rattus norvegicus [11] = experiment: Compound was tested for anticonvulsant activity after Oral Administration into Rats by using MES screen test after 4h,dose 30 mg/kg; number of rats out of four which were protected; format: functional; in short: as §1
Mus musculus [12] = experiment: Compound was tested for anticonvulsant activity after intraperitoneal injection into mice by using scPTZ screen test after 0.25 hr; format: functional; settings: ip; in short: as §3
Mus musculus [13] = experiment: Toxicity after intraperitoneal injection into mice by using toxicity screen test after 0.5 hr; format: organism-based; settings: in vivo, ip
In short: (§4)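 Mice injected intraperitoneally at 30, 100 and 300 mg/kg and examined 0.5 and 4 h afterwards. Each entry is the minimum dose giving activity (MES protection, scPTZ protection, or rotorod failure for neurotoxicity) in half or more of the mice. Activity is called absent if nothing occurs at 300 mg/kg.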

Mus musculus [14] = experiment: Compound was tested for toxicity after intraperitoneal injection into mice by using toxicity screen test after 4 hr; format: organism-based; settings: in vivo, ip; in short: as §4
Rattus norvegicus [15] = experiment: Compound was tested for anticonvulsant activity after Oral Administration into Rats by using MES screen test after 0.25h,dose 30 mg/kg; number of rats out of four which were protected; format: functional; in short: as §1
Rattus norvegicus [16] = experiment: Compound was tested for anticonvulsant activity after Oral Administration into Rats by using MES screen test after 4h,dose 12.5 mg/kg; number of rats out of four which were protected; format: functional; in short: as §1
Rattus norvegicus [17] = experiment: Anticonvulsant activity after oral administration into rats; format: functional; parameters: concentration or dose not given beside the values
Mus musculus [18] = experiment: Anticonvulsant activity after intraperitoneal injection into mice by using scPTZ screen after 0.5 hr; format: functional
Rattus norvegicus [19] = experiment: Compound was tested for anticonvulsant activity after Oral Administration into rat by using MES screen test after 0.5 hr; format: functional; in short: as §2
[20] = Compound was tested for toxicity after oral administration in rat by using neurotoxicity screen test after 2 hr; format: organism-based; settings: in vivo
In short: (§5)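 Rat neurotoxicity after oral dosing, observed at 0.25, 0.5, 1, 2, 4, 6, 8 and 24 h (8 h omitted for one compound).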

Rattus norvegicus [21] = experiment: Compound was tested for anticonvulsant activity after Oral Administration into Rats by using MES screen test after 0.25h,dose 12.5 mg/kg; number of rats out of four which were protected; format: functional; in short: as §1
[22] = Protection index = TD50/ED50 (MES); format: ADME, organism-based; settings: rat, in vivo; read-out: PI
Rattus norvegicus [23] = experiment: Compound was tested for anticonvulsant activity after Oral Administration into Rats by using MES screen test after 2h,dose 12.5 mg/kg; number of rats out of four which were protected; format: functional; in short: as §1
Mus musculus [24] = experiment: Anticonvulsant activity after intraperitoneal injection into mice by using scPTZ screen test after 4 hr; format: functional
[25] = Partition coefficient (logP); format: physicochemical; settings: octanol/water
In short: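 Partition between 1-octanol and buffer at pH 7.4, with solutions prepared in 1-octanol before buffer is added. Quantified by UV, using λmax and ε values measured in 1-octanol.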

Rattus norvegicus [26] = experiment: Compound was tested for anticonvulsant activity after Oral Administration into Rats by using MES screen test after 1h,dose 12.5 mg/kg; number of rats out of four which were protected; format: functional; in short: as §1
Rattus norvegicus [27] = experiment: Compound was tested for anticonvulsant activity after Oral Administration into Rats by using MES screen test after 2h,dose 50 mg/kg; number of rats out of four which were protected; format: functional; in short: as §1
Rattus norvegicus [28] = experiment: Compound was tested for anticonvulsant activity after Oral Administration into Rats by using MES screen test after 0.25h,dose 50 mg/kg; No activity was demonstarted; format: functional, organism-based; parameters: dose 50 mg/kg; in short: as §1
Rattus norvegicus [29] = experiment: Compound was tested for anticonvulsant activity after Oral Administration into Rats by using MES screen test after 1h,dose 50 mg/kg; No activity was demonstarted; format: functional, organism-based; parameters: dose 50 mg/kg; in short: as §1
Rattus norvegicus [30] = experiment: Compound was tested for anticonvulsant activity after Oral Administration into Rats by using MES screen test after 0.5h,dose 50 mg/kg; No activity was demonstarted; format: functional, organism-based; parameters: dose 50 mg/kg; in short: as §1
Rattus norvegicus [31] = experiment: Compound was tested for anticonvulsant activity after Oral Administration into Rats by using MES screen test after 4h,dose 50 mg/kg; number of rats out of four which were protected; format: functional; in short: as §1
[32] = Compound was tested for toxicity after intraperitoneal injection into mice by using neurotoxicity screen test after 4 hr; format: organism-based; settings: mouse, in vivo, ip; in short: as §4
Rattus norvegicus [33] = experiment: Compound was tested for anticonvulsant activity after Oral Administration into Rats by using MES screen test after 0.25h,dose 12.5 mg/kg; No activity was demonstarted; format: functional, organism-based; parameters: dose 12.5 mg/kg; in short: as §1
Mus musculus [34] = experiment: Compound was tested for anticonvulsant activity after intraperitoneal injection into mice by using MES screen test after 4 hr; format: functional; settings: ip; in short: as §4
Rattus norvegicus [35] = experiment: Compound was tested for anticonvulsant activity after Oral Administration into Rats by using MES screen test after 0.5h,dose 30 mg/kg; No activity was demonstarted; format: functional, organism-based; parameters: dose 30 mg/kg; in short: as §1
Rattus norvegicus [36] = experiment: Compound was tested for anticonvulsant activity after Oral Administration into Rats by using MES screen test after 2h,dose 30 mg/kg; No activity was demonstarted; format: functional, organism-based; parameters: dose 30 mg/kg; in short: as §1
Rattus norvegicus [37] = experiment: Compound was tested for anticonvulsant activity after Oral Administration into Rats by using MES screen test after 1h,dose 30 mg/kg; No activity was demonstarted; format: functional, organism-based; parameters: dose 30 mg/kg; in short: as §1
Rattus norvegicus [38] = experiment: Compound was tested for anticonvulsant activity after Oral Administration into Rats by using MES screen test after 4h,dose 30 mg/kg; No activity was demonstarted; format: functional, organism-based; parameters: dose 30 mg/kg; in short: as §1
Rattus norvegicus [39] = experiment: Compound was tested for anticonvulsant activity after Oral Administration into Rats by using MES screen test after 0.25h,dose 30 mg/kg; No activity was demonstarted; format: functional, organism-based; parameters: dose 30 mg/kg; in short: as §1
[40] = Compound was tested for toxicity after intraperitoneal injection into mice by using neurotoxicity screen test after 2 hr; format: organism-based; settings: mouse, in vivo, ip; in short: as §3
[41] = Compound was tested for toxicity after oral administration in rat by using neurotoxicity screen test after 4 hr; format: organism-based; settings: in vivo; in short: as §5
Mus musculus [42] = experiment: Compound was tested for anticonvulsant activity after intraperitoneal injection into mice by using MES screen test after 2 hr; format: functional; settings: ip; in short: as §3
Mus musculus [43] = experiment: Compound was tested for anticonvulsant activity after intraperitoneal injection into mice by using scPTZ screen test after 2 hr; format: functional; settings: ip; in short: as §3
[44] = Compound was tested for toxicity after oral administration in rat by using neurotoxicity screen test after 0.25-24 hr; format: organism-based; settings: in vivo; in short: as §5
Mus musculus [45] = experiment: Compound was tested for anticonvulsant activity after intraperitoneal injection into mice by using scPTZ screen test after 1 hr; format: functional; settings: ip; in short: as §3

Structure (SMILES)	Activity (Rattus norvegicus [1])	Activity (Rattus norvegicus [2])	Dose (Mus musculus [3]) [mg/kg]	selectivity ratio [4]	Dose (Mus musculus [5]) [mg/kg]	ED50 (Rattus norvegicus [7]) [mg/kg]	Activity (Rattus norvegicus [9])	selectivity ratio [10]	Activity (Rattus norvegicus [11])	Dose (Mus musculus [13]) [mg/kg]	Dose (Mus musculus [14]) [mg/kg]	Activity (Rattus norvegicus [15])	Activity (Rattus norvegicus [16])	Activity (Rattus norvegicus [17])	Dose (Mus musculus [18]) [mg/kg]	Activity (Rattus norvegicus [23])	Dose (Mus musculus [24]) [mg/kg]	logP [25]	Activity (Rattus norvegicus [26])	further results
C/C(=N/NC(N)=O)c1ccc(Oc2ccccc2)cc1	4	4	30	8.09	100	9.73	4	1.7	4	100	100	4	–	–	–	–	–	–	–	ED50 (Mus musculus [6]): 9.08 mg/kg; TD50 at 1 h [8]: 73.5 mg/kg; ED50 (Mus musculus [12]): 43.3 mg/kg
CC(=O)N/N=C/c1ccc(Oc2ccc(F)cc2)cc1	–	–	30	–	30	–	–	–	–	100	100	–	1	4	100	2	100	1.96	2	ED50 (Rattus norvegicus [19]): 18.7 mg/kg; TD50 at 2 h [20]: > 125 mg/kg; Activity (Rattus norvegicus [21]): 1; selectivity ratio [22]: > 6.7
NC(=O)N/N=C/c1ccc(Oc2ccc(Oc3ccccc3)cc2)cc1	–	–	–	–	300	–	–	–	–	–	–	–	–	–	–	–	–	1.92	–	Activity (Rattus norvegicus [27]): 1; Activity (Rattus norvegicus [28]): No activity; Activity (Rattus norvegicus [29]): No activity; Activity (Rattus norvegicus [30]): No activity; Activity (Rattus norvegicus [31]): 1
NC(=O)N1c2ccccc2C=Cc2ccccc21 [CARBAMAZEPINE]	–	–	30	–	100	–	–	–	–	100	300	–	–	–	100	–	300	2.2	–	ED50 (Mus musculus [6]): 9.85 mg/kg; ED50 (Mus musculus [12]): > 50 mg/kg
CC/C(=N/NC(N)=O)c1ccc(Oc2ccc(Br)cc2)cc1	–	–	30	7.82	30	4.39	–	–	–	300	100	–	4	2	100	4	–	–	4	TD50 at 4 h [32]: 52.5 mg/kg; Activity (Rattus norvegicus [33]): No activity; ED50 (Mus musculus [34]): 6.71 mg/kg
NNC(=O)N/N=C/c1ccc(Oc2ccc(F)cc2)cc1	–	–	300	–	100	–	–	–	–	–	300	–	–	–	–	–	300	2.06	–	Activity (Rattus norvegicus [35]): No activity; Activity (Rattus norvegicus [36]): No activity; Activity (Rattus norvegicus [37]): No activity; Activity (Rattus norvegicus [38]): No activity; Activity (Rattus norvegicus [39]): No activity
O=CN/N=C/c1ccc(Sc2ccc(F)cc2)cc1	–	–	100	–	100	–	–	–	1	–	300	1	–	–	–	–	300	–	–	Activity (Rattus norvegicus [35]): No activity; Activity (Rattus norvegicus [36]): No activity; Activity (Rattus norvegicus [37]): No activity
C/C(=N/NC(N)=O)c1ccc(Oc2ccc(Cl)cc2)cc1	4	4	30	8.37	30	2.92	4	2.23	4	300	100	3	–	–	–	–	30	–	–	TD50 at 2 h [40]: 76.5 mg/kg; TD50 at 4 h [41]: < 500 mg/kg; ED50 (Mus musculus [42]): 9.14 mg/kg; ED50 (Mus musculus [43]): 34.4 mg/kg
CC/C(=N/NC(N)=O)c1ccc(Oc2ccccc2)cc1	4	3	30	–	100	–	3	–	–	100	100	1	–	–	–	–	–	–	–	ED50 (Rattus norvegicus [19]): 23.1 mg/kg; Activity (Rattus norvegicus [38]): No activity
CCC(C)c1ccc(Oc2ccc(/C=N\NC(N)=O)cc2)cc1 (configuration not stated)	–	–	100	–	30	3.21	–	1.51	–	300	100	–	4	2	–	3	100	–	2	TD50 [44]: > 322 mg/kg; TD50 at 4 h [32]: 131 mg/kg; Activity (Rattus norvegicus [33]): No activity; ED50 (Mus musculus [34]): 13.4 mg/kg; ED50 (Mus musculus [45]): 86.9 mg/kg
